ChEMBL document CHEMBL3632617, “Chrysin-benzothiazole conjugates as antioxidant and anticancer agents” (Bioorg Med Chem Lett, 2015)
In brackets after ≈: the same amount, converted by molar mass.

Experiments:
[1] = Antioxidant activity assessed as DPPH radical scavenging activity after 25 mins by UV-Visible spectrophotometric analysis; type: physicochemical
Summary of the method: (§1)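 Radical scavenging by DPPH (Brand–Williams method) and by ABTS radical-cation decolorization via single electron transfer. Ascorbic acid served as the reference. IC50 is the concentration that inhibits 50% of the radicals. Results are the average of triplicate analyses.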

[2] = Antioxidant activity assessed as ABTS radical scavenging activity after 10 mins by UV-Visible spectrophotometric analysis; type: physicochemical; summary of the method: as §1
HeLa [3] = experiment: Cytotoxicity against human HeLa cells after 48 hrs by SRB assay; type: functional, cell-based
Summary of the method: (§2)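 Cell lines (HeLa, CaSki, SK-OV-3, MDCK) were obtained from ATCC. The colorimetric end point used the protein-binding dye sulforhodamine B.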

[4] = Cytotoxicity against human CaSki cells after 48 hrs by SRB assay; type: functional, cell-based; details: Ca-Ski; summary of the method: as §2
SK-OV-3 = experiment: Cytotoxicity against human SKOV3 cells after 48 hrs by SRB assay; type: functional, cell-based; details: SK-OV-3, 48 h; summary of the method: as §2
MDCK = experiment: Cytotoxicity against MDCK cells after 48 hrs by SRB assay; type: cell-based; details: Canis lupus familiaris; summary of the method: as §2
HeLa [5] = experiment: Cytotoxicity against human HeLa cells; type: functional, cell-based

Row | Compound | IC50 [1] [µg/mL] | IC50 [2] [µg/mL] | IC50 (HeLa [3]) [µg/mL] | IC50 [4] [µg/mL] | IC50 (SK-OV-3) [µg/mL] | CC50 (MDCK) [µg/mL] | IC50 (HeLa [5]) [µg/mL]
1 | O=C1O[C@H]([C@@H](O)CO)C(O)=C1O [ASCORBIC ACID] | 12.72 (≈ 72.2 µM) | 5.0925 (≈ 28.9 µM) |  |  |  |  | 
2 | O=c1cc(-c2ccccc2)oc2cc(OCCCCNc3nc4ccccc4s3)cc(O)c12 | 26.45 (≈ 57.7 µM) | 8.567 (≈ 18.7 µM) | 4.75 (≈ 10.4 µM) | 14.6 (≈ 31.9 µM) | 48.5 (≈ 106 µM) | 348 (≈ 758 µM) | 
3 | O=c1cc(-c2ccccc2)oc2cc(OCCCCNc3nc4ccc([N+](=O)[O-])cc4s3)cc(O)c12 | 30.25 (≈ 60.1 µM) | 8.135 (≈ 16.2 µM) | 6.44 (≈ 12.8 µM) | 13.2 (≈ 26.3 µM) | 41.4 (≈ 82.3 µM) | 310 (≈ 615 µM) | 
4 | O=c1cc(-c2ccccc2)oc2cc(OCCCCNNc3nc4ccccc4s3)cc(O)c12 | 24.34 (≈ 51.4 µM) | 8.734 (≈ 18.4 µM) | 4.64 (≈ 9.79 µM) | 14.6 (≈ 30.9 µM) | 51.7 (≈ 109 µM) | 316 (≈ 668 µM) | 
5 | N#Cc1ccc2nc(NCCCCOc3cc(O)c4c(=O)cc(-c5ccccc5)oc4c3)sc2c1 | 15.56 (≈ 32.2 µM) | 6.543 (≈ 13.5 µM) | 8.53 (≈ 17.6 µM) | 18.8 (≈ 39 µM) | 43.7 (≈ 90.4 µM) | 312 (≈ 646 µM) | 
6 | CCOc1ccc2nc(NCCCCOc3cc(O)c4c(=O)cc(-c5ccccc5)oc4c3)sc2c1 | 24.41 (≈ 48.6 µM) | 8.853 (≈ 17.6 µM) | 5.25 (≈ 10.4 µM) | 15.1 (≈ 29.9 µM) | 35.3 (≈ 70.3 µM) | 306 (≈ 610 µM) | 
7 | O=c1cc(-c2ccccc2)oc2cc(OCCCCNc3nc4ccc(C(F)(F)F)cc4s3)cc(O)c12 | 16.27 (≈ 30.9 µM) | 4.953 (≈ 9.41 µM) | 7.84 (≈ 14.9 µM) | 11.2 (≈ 21.3 µM) | 37.2 (≈ 70.6 µM) | 278 (≈ 529 µM) | 
8 | O=c1cc(-c2ccccc2)oc2cc(OCCCCNc3nc4c(F)cc(F)cc4s3)cc(O)c12 | 15.12 (≈ 30.6 µM) | 5.764 (≈ 11.7 µM) | 5.56 (≈ 11.2 µM) | 10.8 (≈ 21.9 µM) | 36.8 (≈ 74.5 µM) | 307 (≈ 621 µM) | 
9 | COc1ccc2nc(NCCCCOc3cc(O)c4c(=O)cc(-c5ccccc5)oc4c3)sc2c1 | 23.87 (≈ 48.9 µM) | 7.356 (≈ 15.1 µM) | 6.15 (≈ 12.6 µM) | 16.1 (≈ 33 µM) | 38.1 (≈ 78.1 µM) | 285 (≈ 583 µM) | 
10 | O=c1cc(-c2ccccc2)oc2cc(O)cc(O)c12 [CHRYSIN] |  |  |  |  |  |  | 10.9 (≈ 43 µM)

Second part, led by results:

Row | IC50 [1] [µg/mL] | IC50 [2] [µg/mL] | Compound | IC50 (HeLa [3]) [µg/mL] | IC50 [4] [µg/mL] | IC50 (SK-OV-3) [µg/mL] | CC50 (MDCK) [µg/mL] | IC50 (HeLa [5]) [µg/mL]
11 | 32.23 (≈ 62.6 µM) | 7.157 (≈ 13.9 µM) | CCC(=O)c1ccc2nc(NCCCCOc3cc(O)c4c(=O)cc(-c5ccccc5)oc4c3)sc2c1 | 6.26 (≈ 12.2 µM) | 17.8 (≈ 34.7 µM) | 35.6 (≈ 69.3 µM) | 296 (≈ 574 µM) | 
12 | 25.44 (≈ 43.5 µM) | 9.836 (≈ 16.8 µM) | O=c1cc(-c2ccccc2)oc2cc(OCCCCNc3nc4ccc(I)cc4s3)cc(O)c12 | 8.12 (≈ 13.9 µM) | 13.2 (≈ 22.5 µM) | 56.4 (≈ 96.6 µM) | 298 (≈ 510 µM) | 
13 | 13.16 (≈ 26.7 µM) | 4.156 (≈ 8.43 µM) | O=c1cc(-c2ccccc2)oc2cc(OCCCCNc3nc4ccc(Cl)cc4s3)cc(O)c12 | 5.95 (≈ 12.1 µM) | 12.4 (≈ 25.2 µM) | 39.2 (≈ 79.6 µM) | 338 (≈ 685 µM) | 
14 | 21.66 (≈ 43.1 µM) | 6.742 (≈ 13.4 µM) | O=C(O)c1ccc2nc(NCCCCOc3cc(O)c4c(=O)cc(-c5ccccc5)oc4c3)sc2c1 | 8.42 (≈ 16.8 µM) | 12.1 (≈ 24 µM) | 43.3 (≈ 86.3 µM) | 324 (≈ 645 µM) | 
15 | 29.16 (≈ 56.6 µM) | 8.355 (≈ 16.2 µM) | CC(=O)Nc1ccc2nc(NCCCCOc3cc(O)c4c(=O)cc(-c5ccccc5)oc4c3)sc2c1 | 6.91 (≈ 13.4 µM) | 11.4 (≈ 22 µM) | 51.3 (≈ 99.4 µM) | 291 (≈ 565 µM) | 
16 | 28.13 (≈ 59.5 µM) | 8.785 (≈ 18.6 µM) | Cc1ccc2nc(NCCCCOc3cc(O)c4c(=O)cc(-c5ccccc5)oc4c3)sc2c1 | 6.56 (≈ 13.9 µM) | 15.5 (≈ 32.9 µM) | 48.4 (≈ 102 µM) | 294 (≈ 621 µM) | 
17 | 30.72 (≈ 61.4 µM) | 7.026 (≈ 14 µM) | CC(=O)c1ccc2nc(NCCCCOc3cc(O)c4c(=O)cc(-c5ccccc5)oc4c3)sc2c1 | 7.78 (≈ 15.6 µM) | 14.5 (≈ 29 µM) | 34.3 (≈ 68.4 µM) | 311 (≈ 621 µM) | 
18 | 16.09 (≈ 29.9 µM) | 6.565 (≈ 12.2 µM) | O=c1cc(-c2ccccc2)oc2cc(OCCCCNc3nc4ccc(Br)cc4s3)cc(O)c12 | 6.56 (≈ 12.2 µM) | 12.4 (≈ 23.1 µM) | 35.1 (≈ 65.3 µM) | 289 (≈ 538 µM) | 
19 | 38.98 (≈ 73.7 µM) | 8.535 (≈ 16.1 µM) | CCCC(=O)c1ccc2nc(NCCCCOc3cc(O)c4c(=O)cc(-c5ccccc5)oc4c3)sc2c1 | 7.17 (≈ 13.6 µM) | 17.8 (≈ 33.6 µM) | 41.6 (≈ 78.7 µM) | 278 (≈ 525 µM) | 
20 | 14.74 (≈ 30.9 µM) | 5.246 (≈ 11 µM) | O=c1cc(-c2ccccc2)oc2cc(OCCCCNc3nc4ccc(F)cc4s3)cc(O)c12 | 5.03 (≈ 10.6 µM) | 13.4 (≈ 28 µM) | 33.7 (≈ 70.8 µM) | 324 (≈ 680 µM) | 
